Results reported in ChEMBL document CHEMBL5034013, “Discovery of VNRX-7145 (VNRX-5236 Etzadroxil): An Orally Bioavailable β-Lactamase Inhibitor for Enterobacterales Expressing Ambler Class A, C, and D Enzymes” (J Med Chem, 2021).
Blank lines part the entries; values can stand above or below the molecule they belong to.

Experiments:
Escherichia coli [1] = assay: Antibacterial activity against Escherichia coli expressing TEM-1/SHV-12 assessed as concentration required to restore ceftibuten activity incubated for 16 to 20 hrs in presence of 1 ug/ml ceftibuten by broth microdilution method; type: functional; settings: time 16-20 hrs
Escherichia coli [2] = assay: Antibacterial activity against Escherichia coli expressing CTX-M-2 assessed as concentration required to restore ceftibuten activity incubated for 16 to 20 hrs in presence of 1 ug/ml ceftibuten by broth microdilution method; type: functional; settings: time 16-20 hrs
[3] = Inhibition of bacterial beta-lactamase SHV-5 using cefotaxime as substrate preincubated for 15 mins followed by substrate addition and measured after 10 mins by spectrophotometric analysis; set-up: species or system Bacteria
Outline: (§1)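 IC50 is the mean of duplicate runs on separate days. A run was repeated automatically if it differed by more than 20% from the previous result.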

[4] = Inhibition of bacterial beta-lactamase KPC-2 using imipenem as substrate preincubated for 15 mins followed by substrate addition and measured after 10 mins by spectrophotometric analysis; set-up: species or system Bacteria; outline: as §1
[5] = Inhibition of bacterial beta-lactamase AmpC using nitrocefin as substrate preincubated for 15 mins followed by substrate addition and measured after 10 mins by spectrophotometric analysis; set-up: species or system Bacteria; outline: as §1
[6] = Inhibition of bacterial beta-lactamase OXA-48 using nitrocefin as substrate preincubated for 15 mins followed by substrate addition and measured after 10 mins by spectrophotometric analysis; set-up: species or system Bacteria; outline: as §1
Escherichia coli [7] = assay: Antibacterial activity against Escherichia coli expressing CTX-M-15/TEM-1 assessed as concentration required to restore ceftibuten activity incubated for 16 to 20 hrs in presence of 1 ug/ml ceftibuten by broth microdilution method; type: functional; settings: time 16-20 hrs
Klebsiella pneumoniae [8] = assay: Antibacterial activity against Klebsiella pneumoniae expressing SHV-12/TEM-1 assessed as concentration required to restore ceftibuten activity incubated for 16 to 20 hrs in presence of 1 ug/ml ceftibuten by broth microdilution method; type: functional; settings: time 16-20 hrs
Escherichia coli [9] = assay: Antibacterial activity against Escherichia coli 786978 expressing KPC assessed as concentration required to restore ceftibuten activity incubated for 16 to 20 hrs in presence of 1 ug/ml ceftibuten by broth microdilution method; type: functional; settings: time 16-20 hrs
Klebsiella pneumoniae [10] = assay: Antibacterial activity against Klebsiella pneumoniae 156309 expressing SHV-11/TEM-1/KPC-2 assessed as concentration required to restore ceftibuten activity incubated for 16 to 20 hrs in presence of 1 ug/ml ceftibuten by broth microdilution method; type: functional; settings: time 16-20 hrs
Escherichia coli [11] = assay: Antibacterial activity against Escherichia coli J53 expressing SHV-5/TEM-1/AmpC assessed as concentration required to restore ceftibuten activity incubated for 16 to 20 hrs in presence of 1 ug/ml ceftibuten by broth microdilution method; type: functional; settings: time 16-20 hrs
Klebsiella pneumoniae [12] = assay: Antibacterial activity against Klebsiella pneumoniae 196477 expressing AmpC/CMY-2/TEM-1/CTX-M-15 assessed as concentration required to restore ceftibuten activity incubated for 16 to 20 hrs in presence of 1 ug/ml ceftibuten by broth microdilution method; type: functional; settings: time 16-20 hrs
Escherichia coli [13] = assay: Antibacterial activity against Escherichia coli 664507 expressing OXA-48 assessed as concentration required to restore ceftibuten activity incubated for 16 to 20 hrs in presence of 1 ug/ml ceftibuten by broth microdilution method; type: functional; settings: time 16-20 hrs
Outline: (§2)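 Tested against a 25-strain challenge panel of clinical E. coli and K. pneumoniae isolates carrying ESBL (n = 5), KPC (n = 11), class C (n = 4) or OXA-48 (n = 5) β-lactamases. Ceftibuten was held at 1 μg/mL while the BLI concentration varied. The read-out was the BLI concentration that rescued ceftibuten activity.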

Klebsiella pneumoniae [14] = assay: Antibacterial activity against Klebsiella pneumoniae expressing OXA-48 assessed as concentration required to restore ceftibuten activity incubated for 16 to 20 hrs in presence of 1 ug/ml ceftibuten by broth microdilution method; type: functional; settings: time 16-20 hrs
Klebsiella pneumoniae [15] = assay: Antibacterial activity against Klebsiella pneumoniae expressing TEM-1/SHV-12 assessed as concentration required to restore ceftibuten activity incubated for 16 to 20 hrs in presence of 1 ug/ml ceftibuten by broth microdilution method; type: functional; settings: time 16-20 hrs
Klebsiella pneumoniae [16] = assay: Antibacterial activity against Klebsiella pneumoniae expressing SHV-5/KPC-2/TEM-1 assessed as concentration required to restore ceftibuten activity incubated for 16 to 20 hrs in presence of 1 ug/ml ceftibuten by broth microdilution method; type: functional; settings: time 16-20 hrs
Escherichia coli [17] = assay: Antibacterial activity against Escherichia coli expressing AmpC/SHV-12/CTX-M-15/TEM-1 assessed as concentration required to restore ceftibuten activity incubated for 16 to 20 hrs in presence of 1 ug/ml ceftibuten by broth microdilution method; type: functional; settings: time 16-20 hrs
Klebsiella pneumoniae [18] = assay: Antibacterial activity against Klebsiella pneumoniae expressing SHV-1/TEM-1/KPC-2 assessed as concentration required to restore ceftibuten activity incubated for 16 to 20 hrs in presence of 1 ug/ml ceftibuten by broth microdilution method; type: functional; settings: time 16-20 hrs
Klebsiella pneumoniae [19] = assay: Antibacterial activity against Klebsiella pneumoniae expressing SHV-11/TEM-1/KPC-3 assessed as concentration required to restore ceftibuten activity incubated for 16 to 20 hrs in presence of 1 ug/ml ceftibuten by broth microdilution method; type: functional; settings: time 16-20 hrs
Klebsiella pneumoniae [20] = assay: Antibacterial activity against Klebsiella pneumoniae expressing SHV-12/TEM-1/KPC-2/AmpC assessed as concentration required to restore ceftibuten activity incubated for 16 to 20 hrs in presence of 1 ug/ml ceftibuten by broth microdilution method; type: functional; settings: time 16-20 hrs
Klebsiella pneumoniae [21] = assay: Antibacterial activity against Klebsiella pneumoniae expressing KPC-3/TEM-1/AmpC assessed as concentration required to restore ceftibuten activity incubated for 16 to 20 hrs in presence of 1 ug/ml ceftibuten by broth microdilution method; type: functional; settings: time 16-20 hrs
Escherichia coli [22] = assay: Antibacterial activity against Escherichia coli 849121 expressing KPC assessed as concentration required to restore ceftibuten activity incubated for 16 to 20 hrs in presence of 1 ug/ml ceftibuten by broth microdilution method; type: functional; settings: time 16-20 hrs
Klebsiella pneumoniae [23] = assay: Antibacterial activity against Klebsiella pneumoniae 845661 expressing KPC assessed as concentration required to restore ceftibuten activity incubated for 16 to 20 hrs in presence of 1 ug/ml ceftibuten by broth microdilution method; type: functional; settings: time 16-20 hrs
Klebsiella pneumoniae [24] = assay: Antibacterial activity against Klebsiella pneumoniae 845670 expressing KPC assessed as concentration required to restore ceftibuten activity incubated for 16 to 20 hrs in presence of 1 ug/ml ceftibuten by broth microdilution method; type: functional; settings: time 16-20 hrs
Escherichia coli [25] = assay: Antibacterial activity against Escherichia coli SI-P026TC expressing CMY-2/TEM-1 assessed as concentration required to restore ceftibuten activity incubated for 16 to 20 hrs in presence of 1 ug/ml ceftibuten by broth microdilution method; type: functional; settings: time 16-20 hrs
Klebsiella pneumoniae [26] = assay: Antibacterial activity against Klebsiella pneumonia 217917 expressing CMY-2/TEM-1 assessed as concentration required to restore ceftibuten activity incubated for 16 to 20 hrs in presence of 1 ug/ml ceftibuten by broth microdilution method; type: functional; settings: time 16-20 hrs; outline: as §2
Klebsiella pneumoniae [27] = assay: Antibacterial activity against Klebsiella pneumonia DOV expressing OXA-48 assessed as concentration required to restore ceftibuten activity incubated for 16 to 20 hrs in presence of 1 ug/ml ceftibuten by broth microdilution method; type: functional; settings: time 16-20 hrs; outline: as §2
Klebsiella pneumoniae [28] = assay: Antibacterial activity against Klebsiella pneumonia SI-C05 expressing OXA-48 assessed as concentration required to restore ceftibuten activity incubated for 16 to 20 hrs in presence of 1 ug/ml ceftibuten by broth microdilution method; type: functional; settings: time 16-20 hrs; outline: as §2
Escherichia coli [29] = assay: Antibacterial activity against Escherichia coli 664520 expressing OXA-48 assessed as concentration required to restore ceftibuten activity incubated for 16 to 20 hrs in presence of 1 ug/ml ceftibuten by broth microdilution method; type: functional; settings: time 16-20 hrs; outline: as §2
[30] = Oral bioavailability in rat at 10 mg/kg administered as cassette dose measured by UPLC-MS/MS; type: ADME, organism-based; settings: in vivo, 10 mg/kg, in the assay text read “measured” for “administered as cassette dose measured”
Outline: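 Ester prodrugs are given to rats by oral gavage, some as a cassette with another ester. F is the percent absolute oral bioavailability of the parent, corrected for the MW difference between prodrug and parent.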

[31] = Oral bioavailability in mouse at 5 mg/kg administered as cassette dose measured by UPLC-MS/MS analysis; type: ADME, organism-based; settings: in vivo
Outline: (§3)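 Ester prodrugs are dosed orally. F is the percent absolute oral bioavailability of the parent boronate, corrected for the molecular-weight difference between prodrug and parent.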

[32] = Oral bioavailability in dog at 10 mg/kg administered as cassette dose measured by UPLC-MS/MS analysis; type: ADME, organism-based, Canis lupus familiaris; settings: in vivo; outline: as §3
[33] = Oral bioavailability in monkey at 10 mg/kg administered as cassette dose measured by UPLC-MS/MS analysis; type: ADME, organism-based, Macaca mulatta; settings: rhesus monkey, in vivo; outline: as §3

SMILES: CC(=O)CCC(=O)N[C@H]1Cc2cccc(C(=O)O)c2OB1O
Activity (Escherichia coli [1]): 0.016 µg/mL | Activity (Escherichia coli [2]): <=0.002 ug ml-1 | IC50 [3]: 25 nM | IC50 [4]: 116 nM | IC50 [5]: 8 nM | IC50 [6]: 1450 nM | Activity (Escherichia coli [7]): 0.12 µg/mL | Activity (Klebsiella pneumoniae [8]): 0.06 µg/mL | Activity (Escherichia coli [9]): 1 µg/mL | Activity (Klebsiella pneumoniae [10]): 2 µg/mL | Activity (Escherichia coli [11]): 0.03 µg/mL | Activity (Klebsiella pneumoniae [12]): 0.06 µg/mL | Activity (Escherichia coli [13]): 0.06 µg/mL | Activity (Klebsiella pneumoniae [14]): 4 µg/mL | Activity (Klebsiella pneumoniae [15]): 0.016 µg/mL | Activity (Klebsiella pneumoniae [16]): <=0.002 ug ml-1 | Activity (Escherichia coli [17]): 0.016 µg/mL | Activity (Klebsiella pneumoniae [18]): 4 µg/mL | Activity (Klebsiella pneumoniae [19]): 0.25 µg/mL | Activity (Klebsiella pneumoniae [20]): 0.5 µg/mL | Activity (Klebsiella pneumoniae [21]): 0.5 µg/mL | Activity (Escherichia coli [22]): <=0.002 ug ml-1 | Activity (Klebsiella pneumoniae [23]): 4 µg/mL | Activity (Klebsiella pneumoniae [24]): <=0.002 ug ml-1 | Activity (Escherichia coli [25]): 0.5 µg/mL | Activity (Klebsiella pneumoniae [26]): 0.12 µg/mL | Activity (Klebsiella pneumoniae [27]): 0.06 µg/mL | Activity (Klebsiella pneumoniae [28]): 0.06 µg/mL | Activity (Escherichia coli [29]): 4 µg/mL

bioavailability [30]: 99% | bioavailability [31]: 42% | bioavailability [32]: 42% | bioavailability [33]: 52%
SMILES: CCC(=O)N[C@H]1Cc2cccc(C(=O)OCOC(=O)C(C)(C)C)c2OB1O
